A selection: hits, their analogues and other compounds. The true share with any hit is near 1.7%.
Scp-1 inhibitor – inhibitors of human Scp-1 phosphatase; Q9GZU7; Recombinant Scp1, phosphopeptide, malachite green phosphate absorbance; inhibition, % at 20 µM; hit rate 0.88% among 340,000; AID 493091;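 active = inhibition above about 50% at 20 µM, limit read from the data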;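 also: plate controls were DMSO wells with enzyme for no effect and wells lacking enzyme for full effect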
Target sequence (Q9GZU7 76-261 limits assumed): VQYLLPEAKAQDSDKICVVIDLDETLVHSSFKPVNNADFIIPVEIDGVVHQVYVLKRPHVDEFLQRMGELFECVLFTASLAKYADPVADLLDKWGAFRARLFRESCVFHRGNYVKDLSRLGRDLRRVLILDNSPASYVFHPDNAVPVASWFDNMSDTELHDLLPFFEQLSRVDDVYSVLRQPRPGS
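Assay system: SCP-1 catalytic fragment, aa 76-261 | Buffer or medium: Tris acetate buffer pH 5.5 with MgCl2 and Tween-20 | Compound: One concentration, 20 µM, with 1.0% DMSO | Also added: Phospho 17-mer peptide substrate | Signal: Absorbance at 630 nm | Incubation: 45 min enzyme reaction at room temperature | Measure: % inhibition of SCP-1 phosphate liberation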
DNMT1 block – blocks human DNA methyltransferase DNMT1; DNMT1 molecular beacon, Hinp1I cleavage, fluorescence; inhibition (reported as % activation of signal), % at 10 µM; hit rate 0.83% among 360,000; in the data active = inhibition above about 50%
STEP inh – inhibitors of human striatal-enriched phosphatase STEP. P54829. recombinant STEP, OMFP fluorogenic substrate, fluorescence. hit rate 0.25% among 360,000. inhibition, % at 20 µM;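 active = inhibition at 20 µM, scaled per plate between control wells, above about 37%, limit read from the data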;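 also: 0% = DMSO with enzyme and substrate and 100% = substrate only without enzyme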
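Material: STEP (striatal-enriched tyrosine phosphatase) enzyme, cell-free; Compound dosing: 20 µM single dose in 1% DMSO; Technique: fluorescence read at 480 nm ex / 540 nm em; Times: reaction 20 min, ambient temperature; Medium: 50 mM Bis-Tris pH 6.0 with 2.5 mM DTT and 0.005% Tween 20; Also added: OMFP at 25 µM.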
SUMO1-SIM PPI – SUMO1-SIM interaction modulation; hit rate 0.33% among 360,000; SUMO1 binding to a labelled peptide, TR-FRET, 1 h; inhibition, % at 20 µM; P63165; in the data active = inhibition above about 37%
Target sequence (P63165 whole entry, looked up): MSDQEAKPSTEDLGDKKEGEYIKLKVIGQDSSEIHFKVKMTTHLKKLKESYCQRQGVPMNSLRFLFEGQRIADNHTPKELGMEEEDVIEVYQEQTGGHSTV
LMPTP block – LMPTP (human) inhibition. P24666. recombinant LMPTP-A, OMFP fluorogenic substrate, fluorescence intensity. inhibition, % at 20 µM. hit rate 0.22% among 360,000. AID 651560;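 active = compounds that cut the enzyme signal by at least half of the control window in the single-dose screen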;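 also: plate controls were DMSO wells with enzyme plus substrate for no effect and substrate without enzyme for full effect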
Target sequence (P24666 whole entry, looked up): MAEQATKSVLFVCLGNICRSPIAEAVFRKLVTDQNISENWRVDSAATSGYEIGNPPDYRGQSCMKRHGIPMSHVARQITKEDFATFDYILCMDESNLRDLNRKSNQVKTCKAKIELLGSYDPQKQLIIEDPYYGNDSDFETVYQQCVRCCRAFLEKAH
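Test system: LMPTP-A phosphatase enzyme. Amount: LMPTP-A at 0.625 nM final in the reaction. Reagent: OMFP substrate, 400 µM final. Times: 50 min at room temperature. Signal: endpoint fluorescence intensity from OMFP dephosphorylation. Read-out basis: % inhibition. Benchmarks: no-enzyme and uninhibited controls.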
Scp-1 conf – Scp-1 (human) inhibition, single-dose confirmed; shares compounds with Scp-1 inhibitor; recombinant SCP-1 catalytic domain, phosphate release, malachite green absorbance; inhibition, % at 20 µM; hit rate 61% among 2,500; AID 540281;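 also: plate controls were DMSO with enzyme for no effect and buffer wells lacking enzyme for full effect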
Scp-1 MG ctr – interferes with malachite green readout, flagging false Scp-1 hits; Colorimetric interference counterscreen, malachite green absorbance 630 nm; 2,500 tested, under 10 active; apparent inhibition (interference), % at 20 µM; shares compounds with Scp-1 inhibitor;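 also: compounds added after enzyme reaction finished so only phosphate colour detection is probed; plate controls were DMSO wells with completed Scp-1 reaction for no effect and substrate wells lacking enzyme for full effect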
Scp1 DSF – Scp-1 (human) binding by thermal shift; shares compounds with Scp-1 inhibitor; Recombinant SCP1, Sypro Orange thermal shift Tm; thermal shift relative to vanadate control, % at 40 µM; AID 540329; hit rate 25% among 1,500;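 active = substances whose mean melting-temperature shift, as a percentage of the reference inhibitor's shift, reaches about 5.3%, limit read from the data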;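 also: 0% = Tm of DMSO wells and 100% = Tm with sodium orthovanadate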
An asterisk follows results filed as active.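 The calls were made as follows, unless noted: active = inhibition of at least 30% at 20 µM; inactive = the rest.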

How did COc1ccc2c(c1)[N+](C)(C)C(C)(C)C=C2C do in these assays?
Scp-1 inhibitor: 93.4*; DNMT1 block: -3.6; STEP inh: -1.9; SUMO1-SIM PPI: 0.8; LMPTP block: -2.4; Scp-1 conf: 86.2*; Scp-1 MG ctr: -12.3; Scp1 DSF: -21.2

What do the screens show for `Cc1cc(C(=O)Nc2ccccc2C(=O)O)ccc1NC(=O)COc1ccccc1Cl`?
Scp-1 inhibitor: 80.0*; DNMT1 block: 0.9; STEP inh: 22.0; SUMO1-SIM PPI: 19.1; LMPTP block: 11.1; Scp-1 conf: 51.9*; Scp-1 MG ctr: 1.2; Scp1 DSF: 6.7*

Results for NC1=C(Cl)C(=O)c2ccccc2C1=O ?
Scp-1 inhibitor: -1.8; DNMT1 block: -7.2; STEP inh: 0.6; SUMO1-SIM PPI: -48.8; LMPTP block: 1.7

Results for Cc1[nH]c(=O)c(C#N)c(C)c1CCC(=O)Nc1cc(S(C)(=O)=O)ccc1Cl ?
Scp-1 inhibitor: 58.1*; DNMT1 block: -1.3; STEP inh: -0.7; SUMO1-SIM PPI: -2.6; LMPTP block: -1.5; Scp-1 conf: 1.7; Scp-1 MG ctr: -8.2

How did CCCc1cc(=O)[nH]c(SCCCCN2C(=O)c3ccccc3C2=O)n1 do in these assays?
Scp-1 inhibitor: 4.2; DNMT1 block: 3.7; STEP inh: -3.0; SUMO1-SIM PPI: -5.8; LMPTP block: 0.0

What do the screens show for `CC(C)c1ccc(N(C(=O)CNC(=O)c2ccco2)C(C(=O)NC2CCCC2)c2cccnc2)cc1` (stereo not drawn)?
Scp-1 inhibitor: -7.1; DNMT1 block: 0.6; STEP inh: -2.3; SUMO1-SIM PPI: 3.1; LMPTP block: 0.4

What do the screens show for `CCn1c(CNC(=O)COc2ccc(C(C)C)cc2)nnc1SCC(=O)Nc1cc(F)ccc1C`?
Scp-1 inhibitor: 85.1*; DNMT1 block: 0.6; STEP inh: -2.2; SUMO1-SIM PPI: 2.0; LMPTP block: -0.8; Scp-1 conf: 46.1*; Scp-1 MG ctr: -16.7; Scp1 DSF: -6.2

How did CCCCCCCCN1C(=O)[C@H](CC(=O)NCc2cccc3ccccc23)C[C@@]2(C(=O)OC)CC(C)(C)CC=C12 do in these assays?
SUMO1-SIM PPI: -2.7; LMPTP block: 5.9

What do the screens show for `Cc1cccc(C(=O)NNC(=O)c2ccc(-c3ccccc3)cc2)c1`?
Scp-1 inhibitor: 70.0*; DNMT1 block: 40.7; STEP inh: 11.0; SUMO1-SIM PPI: 5.0; LMPTP block: 42.6; Scp-1 conf: 73.3*; Scp-1 MG ctr: -16.1; Scp1 DSF: -8.9

How did COc1ccccc1NS(=O)(=O)c1ccc2[nH]c(=S)oc2c1 do in these assays?
Scp-1 inhibitor: 58.7*; DNMT1 block: 7.1; STEP inh: -5.3; SUMO1-SIM PPI: 12.2; LMPTP block: 0.8; Scp-1 conf: -7.4; Scp-1 MG ctr: -12.3

What do the screens show for `COc1ccccc1NC(=O)/C(N=Nc1ccc(C)c(S(=O)(=O)Nc2ccccc2Cl)c1)=C(\C)O`?
Scp-1 inhibitor: 50.2*; DNMT1 block: -6.2; STEP inh: 0.3; SUMO1-SIM PPI: 2.3; LMPTP block: 0.6; Scp-1 conf: -25.2; Scp-1 MG ctr: -28.3

How did CC(C)C[C@H]1CNC(=S)N1C[C@H]1CCCN1C[C@H](CC(C)C)N1C[C@H](Cc2ccc(O)cc2)N(CC2CCCCCC2)C1=S do in these assays?
DNMT1 block: -9.8; STEP inh: 8.4; SUMO1-SIM PPI: 8.6; LMPTP block: 4.7

Results for CSc1cccc(N2CC(C(=O)Nc3cccc(S(=O)(=O)N4CCCC4)c3)CC2=O)c1 (stereo not drawn) ?
Scp-1 inhibitor: 73.6*; DNMT1 block: 0.1; STEP inh: -2.8; SUMO1-SIM PPI: -1.2; LMPTP block: 1.0; Scp-1 conf: 76.1*; Scp-1 MG ctr: -23.8; Scp1 DSF: -14.4

How did O=c1cc(-c2ccccc2)oc2c1CCCC2 do in these assays?
DNMT1 block: 3.6; STEP inh: -1.8; SUMO1-SIM PPI: 0.5; LMPTP block: -1.1

How did COc1ccc(N2CC(C(=O)Nc3ccc(S(=O)(=O)N4CCCC4)cc3)CC2=O)cc1 (stereo not drawn) do in these assays?
Scp-1 inhibitor: 53.5*; DNMT1 block: -5.3; STEP inh: -1.3; SUMO1-SIM PPI: 1.4; LMPTP block: -0.4; Scp-1 conf: -23.4; Scp-1 MG ctr: -20.0

Results for NS(=O)(=O)c1cccc(NC(=O)c2ccc3nc[nH]c3c2)c1 ?
Scp-1 inhibitor: 70.0*; DNMT1 block: 3.3; STEP inh: 5.8; SUMO1-SIM PPI: 33.7; LMPTP block: 5.3; Scp-1 conf: 66.9*; Scp-1 MG ctr: -7.3; Scp1 DSF: -9.4

How did O=C(/C=C/c1ccc([N+](=O)[O-])cc1)c1ccco1 do in these assays?
Scp-1 inhibitor: 1.3; DNMT1 block: 3.5; STEP inh: -0.5; SUMO1-SIM PPI: -12.1; LMPTP block: 7.1

How did O=C(NCCCC1CCCC1)C1CCC(=O)N(Cc2cccc(C(F)(F)F)c2)C1 (stereo not drawn) do in these assays?
Scp-1 inhibitor: -9.2; DNMT1 block: -1.0; STEP inh: -0.4; SUMO1-SIM PPI: -3.2; LMPTP block: 2.2

Results for CC(=O)c1sc(NC(=O)C2CC(=O)N(Cc3ccccc3)C2)nc1-c1ccccc1 (stereo not drawn) ?
Scp-1 inhibitor: -5.7; DNMT1 block: -1.6; STEP inh: 0.8; SUMO1-SIM PPI: -10.5; LMPTP block: 0.8; Scp-1 conf: -23.7; Scp-1 MG ctr: -21.7

How did CNC(=O)C(=O)Nc1ccc2c(c1)N(S(=O)(=O)c1cccs1)CCC2 do in these assays?
Scp-1 inhibitor: 53.8*; DNMT1 block: 0.1; STEP inh: -1.9; SUMO1-SIM PPI: 7.1; LMPTP block: 0.0; Scp-1 conf: -21.5; Scp-1 MG ctr: -18.1

What do the screens show for `Cc1ccc(C(=O)NNCC(=O)Nc2ccc(Cl)cc2F)cc1`?
Scp-1 inhibitor: -4.3; DNMT1 block: 4.8; STEP inh: -1.3; SUMO1-SIM PPI: -0.8; LMPTP block: 0.1

How did C=CCn1c(N)cc(=O)nc1SC(C)C(=O)Nc1cccc2ccccc12 (stereo not drawn) do in these assays?
Scp-1 inhibitor: -17.6; DNMT1 block: -5.0; STEP inh: 0.7; SUMO1-SIM PPI: -6.1; LMPTP block: -0.2; Scp-1 conf: -19.4; Scp-1 MG ctr: -18.6

What do the screens show for `O=[N+]([O-])c1ccc(NS(=O)(=O)c2ccc(Cl)c(Cl)c2)cc1`?
DNMT1 block: -0.7; STEP inh: -0.9; SUMO1-SIM PPI: -8.7; LMPTP block: 1.7

What do the screens show for `Cc1csc2c(=O)sc(NC(=O)c3ccc(F)cc3Cl)nc12`?
Scp-1 inhibitor: 44.6; DNMT1 block: -1.0; STEP inh: 6.4; SUMO1-SIM PPI: 5.9; LMPTP block: 2.7

Source: PubChem BioAssay
